This passage reports inhibition and fold change (FC) results from ChEMBL document CHEMBL5653631, “A Potent and Selective ULK1 Inhibitor Suppresses Autophagy and Sensitizes Cancer Cells to Nutrient Stress” (iScience, 2018).

Active and inactive are the calls of the source. No cut-off for these calls is given here.

Assay [1] concerns U2OS. Briefly: Inhibition of autophagy in human U2OS cells assessed as reduction in phagophore formation at 5 uM incubated for 2.5 hrs by Fluorescent microscopy based analysis. It is filed as functional, cell-based. The gist of the method: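 U2OS cells treated 2.5 hr with vehicle or 100 nM AZD8055, with or without 5 μM inhibitor; fixed and immunostained for endogenous ATG12; ATG12-positive puncta (phagophores) assessed by fluorescence microscopy.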

In assay [2] the target is Insulin receptor-related protein (Homo sapiens) (UniProt P14616). As to the kind of experiment: Inhibition of human recombinant IRR at 40 nM related to control ULK1.
The target of assay [3] is T1, Myotonin-protein kinase (Homo sapiens) (UniProt Q09013).
T1 sequence (whole entry): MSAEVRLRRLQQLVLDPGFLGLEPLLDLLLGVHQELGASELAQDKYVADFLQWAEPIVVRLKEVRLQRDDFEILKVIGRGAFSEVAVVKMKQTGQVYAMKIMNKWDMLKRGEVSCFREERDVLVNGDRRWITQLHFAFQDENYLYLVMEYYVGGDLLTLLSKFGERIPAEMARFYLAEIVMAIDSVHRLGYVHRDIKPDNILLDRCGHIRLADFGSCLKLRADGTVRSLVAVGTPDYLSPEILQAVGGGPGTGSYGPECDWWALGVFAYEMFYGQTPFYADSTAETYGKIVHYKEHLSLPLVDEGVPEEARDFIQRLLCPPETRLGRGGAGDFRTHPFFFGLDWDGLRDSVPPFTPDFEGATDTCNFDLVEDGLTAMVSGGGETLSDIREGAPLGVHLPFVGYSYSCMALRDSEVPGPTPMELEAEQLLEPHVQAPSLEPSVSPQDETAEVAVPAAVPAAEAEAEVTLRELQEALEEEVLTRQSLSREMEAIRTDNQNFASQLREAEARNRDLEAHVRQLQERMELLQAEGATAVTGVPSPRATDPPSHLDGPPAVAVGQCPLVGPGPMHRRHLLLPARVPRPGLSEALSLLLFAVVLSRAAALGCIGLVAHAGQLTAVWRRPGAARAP
Briefly: Inhibition of human recombinant DMPK1 at 500 nM related to control ULK1.

Assay [4] concerns the target Cyclin-dependent kinase-like 3 (Homo sapiens) (UniProt Q8IVW4). As to the kind of experiment: Inhibition of human recombinant CDKL3 at 15 nM in presence of ATP by radiometric assay relative to control.
Assay [5] has as its target Casein kinase I isoform gamma-3 (Homo sapiens) (UniProt Q9Y6M4). As to the kind of experiment: Inhibition of human recombinant CK1g3 at 15 nM related to control ULK1.
Assay [6] deals with T2, Discoidin domain-containing receptor 2 (Homo sapiens) (UniProt Q16832).
T2 sequence (whole entry): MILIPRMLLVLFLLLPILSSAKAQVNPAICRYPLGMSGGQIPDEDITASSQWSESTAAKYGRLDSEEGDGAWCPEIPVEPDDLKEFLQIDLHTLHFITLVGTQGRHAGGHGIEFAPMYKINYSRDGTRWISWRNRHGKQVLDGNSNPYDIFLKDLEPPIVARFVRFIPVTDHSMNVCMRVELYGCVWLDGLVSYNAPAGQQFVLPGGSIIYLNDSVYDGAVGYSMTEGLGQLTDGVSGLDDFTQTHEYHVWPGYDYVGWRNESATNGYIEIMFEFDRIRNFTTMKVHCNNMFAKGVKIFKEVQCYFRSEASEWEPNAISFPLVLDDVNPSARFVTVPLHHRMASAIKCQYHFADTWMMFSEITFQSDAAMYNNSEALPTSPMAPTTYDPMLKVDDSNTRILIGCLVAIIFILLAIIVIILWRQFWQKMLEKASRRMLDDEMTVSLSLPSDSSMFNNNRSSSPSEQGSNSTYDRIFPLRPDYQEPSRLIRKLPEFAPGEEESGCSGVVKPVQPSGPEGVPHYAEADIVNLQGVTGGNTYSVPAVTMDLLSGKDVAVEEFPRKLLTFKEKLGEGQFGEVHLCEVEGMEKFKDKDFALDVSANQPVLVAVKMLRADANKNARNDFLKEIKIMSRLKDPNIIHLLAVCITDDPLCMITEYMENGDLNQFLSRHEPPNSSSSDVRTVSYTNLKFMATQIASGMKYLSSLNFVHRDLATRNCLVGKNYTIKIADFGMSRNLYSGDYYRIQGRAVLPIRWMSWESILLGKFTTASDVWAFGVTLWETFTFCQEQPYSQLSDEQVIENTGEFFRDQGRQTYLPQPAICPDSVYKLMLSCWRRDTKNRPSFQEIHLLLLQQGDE
As to the kind of experiment: Inhibition of human recombinant DDR2 at 15 nM related to control ULK1.

Assay [7] deals with T3, Rhodopsin kinase GRK1 (Homo sapiens) (UniProt Q15835).
T3 sequence (whole entry): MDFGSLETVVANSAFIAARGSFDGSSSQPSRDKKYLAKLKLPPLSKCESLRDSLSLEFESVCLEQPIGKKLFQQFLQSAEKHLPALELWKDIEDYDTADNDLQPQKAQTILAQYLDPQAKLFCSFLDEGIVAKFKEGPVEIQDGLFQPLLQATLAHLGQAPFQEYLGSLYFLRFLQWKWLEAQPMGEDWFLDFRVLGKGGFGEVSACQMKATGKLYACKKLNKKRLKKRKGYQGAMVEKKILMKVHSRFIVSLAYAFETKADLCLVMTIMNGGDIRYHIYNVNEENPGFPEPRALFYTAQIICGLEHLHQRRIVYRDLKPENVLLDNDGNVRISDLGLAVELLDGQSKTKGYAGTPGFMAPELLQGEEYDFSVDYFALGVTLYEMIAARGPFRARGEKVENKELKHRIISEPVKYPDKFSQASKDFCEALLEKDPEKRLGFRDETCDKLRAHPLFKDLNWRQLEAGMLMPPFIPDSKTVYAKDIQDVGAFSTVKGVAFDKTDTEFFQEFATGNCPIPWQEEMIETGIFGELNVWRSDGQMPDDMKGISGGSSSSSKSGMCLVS
As to the kind of experiment: Inhibition of human recombinant RHOK at 15 nM related to control ULK1.

Assay [8] concerns the target Tyrosine-protein kinase SYK (Homo sapiens) (UniProt P43405). Briefly: Inhibition of human recombinant SYK at 15 nM related to control ULK1.

Chain of Casein kinase I isoform gamma-3 (Homo sapiens) (Q9Y6M4 whole entry, looked up, the tested form may be a part, canonical isoform): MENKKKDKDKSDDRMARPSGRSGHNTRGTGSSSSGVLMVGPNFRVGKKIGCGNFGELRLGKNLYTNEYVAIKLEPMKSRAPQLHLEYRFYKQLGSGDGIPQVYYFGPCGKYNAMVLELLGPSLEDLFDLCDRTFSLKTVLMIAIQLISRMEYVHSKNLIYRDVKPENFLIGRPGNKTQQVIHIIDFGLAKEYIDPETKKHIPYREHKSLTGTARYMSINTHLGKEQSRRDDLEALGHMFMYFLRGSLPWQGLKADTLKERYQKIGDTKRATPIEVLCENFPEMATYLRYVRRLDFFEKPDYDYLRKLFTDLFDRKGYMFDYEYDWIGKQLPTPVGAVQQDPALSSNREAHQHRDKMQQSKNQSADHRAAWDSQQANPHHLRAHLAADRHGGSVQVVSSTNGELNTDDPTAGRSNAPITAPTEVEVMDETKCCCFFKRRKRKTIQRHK
Chain of Cyclin-dependent kinase-like 3 (Homo sapiens) (Q8IVW4 whole entry, looked up, canonical isoform): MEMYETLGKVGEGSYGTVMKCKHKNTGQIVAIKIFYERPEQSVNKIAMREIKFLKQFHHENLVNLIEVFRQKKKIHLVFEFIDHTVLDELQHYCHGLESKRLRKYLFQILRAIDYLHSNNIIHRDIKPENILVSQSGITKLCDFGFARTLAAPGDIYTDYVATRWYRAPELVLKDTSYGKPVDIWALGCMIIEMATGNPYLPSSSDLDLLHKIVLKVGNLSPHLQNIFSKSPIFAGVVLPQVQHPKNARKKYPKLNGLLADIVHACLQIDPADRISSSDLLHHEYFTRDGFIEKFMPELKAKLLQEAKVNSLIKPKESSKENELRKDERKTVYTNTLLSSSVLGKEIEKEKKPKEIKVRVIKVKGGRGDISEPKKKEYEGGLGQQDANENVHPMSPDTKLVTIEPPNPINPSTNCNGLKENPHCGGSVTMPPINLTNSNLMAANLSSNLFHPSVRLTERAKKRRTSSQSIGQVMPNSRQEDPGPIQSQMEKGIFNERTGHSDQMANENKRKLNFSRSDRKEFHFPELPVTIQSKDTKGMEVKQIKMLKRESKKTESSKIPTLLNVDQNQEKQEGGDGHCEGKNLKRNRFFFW
Chain of Insulin receptor-related protein (Homo sapiens) (P14616 27-742 limits assumed): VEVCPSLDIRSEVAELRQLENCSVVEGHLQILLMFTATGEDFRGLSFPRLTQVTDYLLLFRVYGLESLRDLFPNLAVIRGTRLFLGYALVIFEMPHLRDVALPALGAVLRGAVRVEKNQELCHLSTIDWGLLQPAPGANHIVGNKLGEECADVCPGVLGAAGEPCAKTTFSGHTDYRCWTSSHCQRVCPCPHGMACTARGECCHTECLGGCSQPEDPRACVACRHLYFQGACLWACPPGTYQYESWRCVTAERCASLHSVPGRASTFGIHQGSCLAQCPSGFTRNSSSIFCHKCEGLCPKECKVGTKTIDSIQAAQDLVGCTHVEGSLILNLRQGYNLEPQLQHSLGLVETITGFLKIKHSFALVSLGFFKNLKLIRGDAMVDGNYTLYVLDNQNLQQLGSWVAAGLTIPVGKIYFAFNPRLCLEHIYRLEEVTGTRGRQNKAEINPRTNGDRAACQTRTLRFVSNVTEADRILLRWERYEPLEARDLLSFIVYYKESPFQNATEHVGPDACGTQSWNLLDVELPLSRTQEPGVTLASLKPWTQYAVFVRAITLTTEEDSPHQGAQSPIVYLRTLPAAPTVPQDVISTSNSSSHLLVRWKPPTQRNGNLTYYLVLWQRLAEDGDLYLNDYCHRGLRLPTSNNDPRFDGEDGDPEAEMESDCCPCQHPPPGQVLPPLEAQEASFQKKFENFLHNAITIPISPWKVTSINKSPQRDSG
Chain of Insulin receptor-related protein (Homo sapiens) (P14616 747-1297 limits assumed): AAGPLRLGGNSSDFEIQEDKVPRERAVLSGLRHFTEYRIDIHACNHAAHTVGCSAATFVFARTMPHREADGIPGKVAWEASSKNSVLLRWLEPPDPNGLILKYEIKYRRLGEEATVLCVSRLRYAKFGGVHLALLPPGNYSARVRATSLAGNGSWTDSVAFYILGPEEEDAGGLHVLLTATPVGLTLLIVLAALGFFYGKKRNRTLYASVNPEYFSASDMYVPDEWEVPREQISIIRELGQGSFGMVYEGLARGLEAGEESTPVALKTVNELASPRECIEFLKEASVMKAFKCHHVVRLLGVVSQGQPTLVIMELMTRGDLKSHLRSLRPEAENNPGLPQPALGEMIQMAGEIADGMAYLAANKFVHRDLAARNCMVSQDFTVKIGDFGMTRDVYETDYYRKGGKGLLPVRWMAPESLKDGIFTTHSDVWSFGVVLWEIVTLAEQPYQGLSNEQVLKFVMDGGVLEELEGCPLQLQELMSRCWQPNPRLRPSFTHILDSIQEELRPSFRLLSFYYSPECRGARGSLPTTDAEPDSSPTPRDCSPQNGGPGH

As for `O=C(N[C@@H](C1CC1)C(F)(F)F)c1cc(-c2cnn3cc(-c4ccc(F)cc4)cnc23)cs1`, the inhibition entry in assay [1] was “Active”. Moreover, in assay [2], the fold change (FC) was 0.03.
On to `CNC(=O)c1ccccc1Oc1nc(Nc2cc(OC)c(OC)c(OC)c2)ncc1Br`, for which the fold change (FC) in assay [3] was 0.
As for `CC(C)[C@H](NC(=O)c1cc(-c2cnn3cc(-c4ccc(OCCN5CCCCC5)cc4)cnc23)cs1)C(F)(F)F`, the inhibition in assay [4] amounted to 34%. Further, the fold change (FC) in assay [5] is 0.03; in assay [6], 0; in assay [7] it was 0; in assay [8], 0.
